# PolyA inh: blocks polyadenylation in yeast reporter cells; S. cerevisiae SKY197-pL101 polyadenylation reporter, beta-gal luminescence; efflux-impaired pdr1/pdr3 knockout yeast; score 100 = 6 SD above DMSO; activity score, % at 12 µM; actives 0.02% (n = 300,000); AID 1875;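 active = lowest replicate activity score at least 50, where 100 means six control SD above control mean; inconclusive = lowest score under 50 but half or more replicates reach 50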;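 note: yeast exposed to compound for 9 h at 30 °C; higher score means more reporter readthrough which indicates perturbed polyadenylation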
# NALP1 inh: inhibitors of NALP1 inflammasome in yeast; S. cerevisiae NALP1/ASC/caspase-1 growth, X-gal OD620, 72 h; actives 0.61% (n = 280,000); inhibition, % at 10 µM; in the data active = inhibition mostly above about 24%, no sharp cut-off; inactive = mostly below about 32%
# T cruzi repl: blocks replication of Trypanosoma cruzi | T. cruzi beta-gal in NIH3T3, luminescence, 90 h | inhibition, % (no concentration beside the values) | actives 1.4% (n = 300,000);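 active = mean inhibition across valid replicates above about 55%, limit read from the data; inconclusive = mean below that limit but half or more replicates reach it; inactive = mean below it, under half of replicates reach it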;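 note: signal also drops with host cell toxicity which is not excluded here; 0% = plate median of DMSO wells and 100% = zero luminescence signal; higher percent means less beta-gal luminescence so fewer parasites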
#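 assay system = mouse NIH/3T3 fibroblasts infected with β-gal-expressing T. cruzi Tulahuen C4 | input = 5,000 NIH/3T3 host cells per well | buffer or medium = DMEM plus 2% FBS | timing = 3 h host attachment, then at least 90 h co-culture | measured by = GalScreen luminescence, 60 min | evaluation = luminescence reflecting intracellular parasite burden, expressed as percent inhibition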
# L major viab: inhibitors of Leishmania major promastigote growth; Leishmania major promastigotes, resazurin fluorescence viability; inhibition, % at 10 µM; actives 9% (n = 200,000); in the data active = inhibition above about 50%;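 note: promastigotes grown with compound for 44 hours at 28 °C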
# Calb FLC: affects C. albicans growth with fluconazole | C. albicans CaCi-2 (fluconazole-resistant clinical isolate) + fluconazole, Alamar Blue growth, 48 h | growth inhibition, % (no concentration beside the values) | actives 0.57% (n = 300,000);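 active = growth inhibition above about 58% in most replicates, limit read from the data, passing the limit was not always enough; inconclusive = exactly half the replicates above a set limit; inactive = most replicates below a set limit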;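 note: all wells also contain fluconazole at 8 µg/ml as a sub-toxic cotreatment; 0% = median of DMSO wells and 100% = median of geldanamycin control wells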
# NLRP3 yeast inh: NALP3 inhibition in yeast | Yeast reconstituted NLRP3/ASC/caspase-1, beta-gal luminescence, 24 h | inhibition, % at 10 µM | actives 0.39% (n = 330,000);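 active = inhibition of 50% or more; inactive = inhibition below 50%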;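 note: plate controls were induced DMSO wells for no effect and uninduced yeast grown without galactose for full effect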
# The depositor's hits bear a star; ? = inconclusive; / = no result shown. The entries come from a sample that favours hits as a whole.
SMILES,PolyA inh,NALP1 inh,T cruzi repl,L major viab,Calb FLC,NLRP3 yeast inh
Cn1c(-c2cccc(Br)c2)cnc1NCc1cccnc1,-1,36,34,97*,-15,-2
CCN(Cc1ccccc1)S(=O)(=O)c1ccc(S(=O)(=O)N(Cc2ccccn2)Cc2ccco2)cc1,6,9,21,2,-1,-10
COCCn1nnnc1C(c1cc2cc(C)ccc2[nH]c1=O)N1CCCCCC1 (stereo unspecified),-2,20,-9,-7,-5,8
Cc1ccc2nc3c(c(Nc4ccc5c(c4)OCCO5)c2c1)CCC3,-1,43,33,98*,11,12
O=C(N/N=C/c1ccncc1)c1ccc(COc2cccc3cccnc23)cc1,5,28,-9,2,-12,8
COc1ccc(CCNC(=O)c2cccc(NC(=O)CC3SC(N4CCCCC4)=NC3=O)c2)cc1OC (stereo unspecified),13,14,0,/,-3,-8
Cc1ccc(N2C(=O)CC(Sc3ncn[nH]3)C2=O)cc1C (stereo unspecified),-18,40*,14,-4,-10,5
COCC(=O)Nc1nnc(SCC(=O)N2C(C)CCCC2C)s1 (stereo unspecified),1,3,-10,/,2,0
COc1ccc(CN2CCN(S(=O)(=O)c3ccc(C)cc3)CC2)cc1Br,1,32,27,68*,-7,17
Cc1ccc(NC(=S)N2CCCN(Cc3ccc(F)cc3)C2)c(C)c1,30,2,12,89*,-5,12
CC(C)C(=O)Nc1ccccc1C(=O)N/N=C/c1ccc([N+](=O)[O-])cc1,11,5,8,52*,-4,9
COc1ccc(C(C(=O)NC(C)C)N(C(=O)CCC(=O)Nc2nccs2)c2ccccc2F)cc1 (stereo unspecified),2,33*,10,-3,-1,-13
CCOC(=O)c1ccc(N2N=C(C)/C(=C/C=C/c3ccco3)C2=O)cc1,5,16,-5,30,20,3
CCc1cccc(NC(=O)C2CCN(S(=O)(=O)c3c(C)noc3C)CC2)c1,0,4,25,64*,-49,6
Cc1cc(N/N=C/c2ccc(Cl)cc2Cl)nc(NCc2ccccc2)n1,9,44,46,62*,21,35
CCCCSc1nnc([C@H](C)NC(=O)OC(C)(C)C)o1,/,-20,-5,21,-15,24
C(=C\c1nc(N2CCCC2)c2ccccc2n1)/c1ccccc1,-16,64*,23,71*,-4,48
COC(=O)CNC(c1ccccc1)c1cc(Br)ccc1NC(=O)CNC(=O)OCc1ccccc1 (stereo unspecified),-6,12,9,4,-5,9
OCCSc1nnc(Nc2ccccc2)s1,12,5,-11,2,0,16
Clc1ccc(CN2CCc3c([nH]c4ccccc34)C2)cc1Cl,-6,27,38,/,15,19
CCCCCC(=O)Nc1nc(C)c(-c2csc(Nc3ccccc3OCC)n2)s1,-12,-34,-5,52*,-4,23
CCc1ccc2[nH]c(=O)c(CN(Cc3ccccc3OC)Cc3nnnn3Cc3ccco3)cc2c1,-2,/,39,99*,-3,-3
CC(C)[C@H](NC(=O)c1ccccc1F)C(=O)NNC(=O)c1cccs1,/,/,/,/,/,13
NC(=S)NN=C(Cc1ccccc1)Cc1ccccc1,-19,-39,60*,44,-3,25
Cc1ccc(N(C(=O)c2nsc(Cl)c2Cl)C(C(=O)NC2CCCC2)c2ccc(O)cc2)cc1C (stereo unspecified),6,9,48,76*,-5,-3
SMILES,PolyA inh,NALP1 inh,T cruzi repl,L major viab,Calb FLC,NLRP3 yeast inh
CC1CCCN(CCCOc2ccc(Cl)cc2Br)C1 (stereo unspecified),-37,50*,21,98*,-8,21
CCOC(=O)/C(=N\Nc1ccccc1[N+](=O)[O-])c1csc(N)n1,2,24,-12,52*,-13,27
COc1cc(C(=O)NC(=S)NNC(=O)c2ccc3c(c2)OCO3)cc(OC)c1OC,2,/,-13,/,44,19
COc1ccc(-c2onc(C)c2-c2cnn(-c3ccccc3)c2)c(O)c1C,5,-2,19,84*,?,8
COC(=O)c1ccc(CN2CCN(CC=C(C)C)C(CCO)C2)cc1 (stereo unspecified),-5,-5,27,73*,-32,12
COc1ccc(OC)c(CNc2ncc(-c3ccc(F)cc3)n2C)c1,23,27,4,/,-23,11
CCCCn1cnc2sc3c(c2c1=N)CCCC3,14,18,-7,1,?,3
O=C(Nc1nccs1)c1cccc(NC(=O)c2ccco2)c1,7,-1,-10,97*,29,8
CCN1CCN(C(=O)c2ccccc2N(Cc2ccccc2)S(=O)(=O)c2ccc(C)cc2)CC1,-27,16,5,98*,-12,9
COc1ccccc1CNC(=O)C(NS(=O)(=O)c1ccc2c(c1)OCCO2)C(C)C (stereo unspecified),-5,22,-1,28,-34,13
O=C(CSCc1cnn(-c2ccccc2)c1-n1cccc1)N1CCN(Cc2ccccc2)CC1,-8,15,45,97*,17,22
Cc1nc(C)c(/C(O)=C/c2nc3ccccc3oc2=O)s1,-15,61*,-10,76*,-35,21
Cc1ccc2nc(N(CCCN(C)C)C(=O)c3ccco3)sc2c1,1,-7,56*,21,-18,-3
COc1ccccc1CCNC(=O)C(=O)NCC1OCCN1C(=O)c1ccc(Cl)cc1 (stereo unspecified),15,-1,8,/,1,-8
Cc1ccc(-c2cc(C(F)F)n3ncc(C(=O)NN4CCCCC4)c3n2)cc1,-12,16,23,4,-8,13
Cc1nn(Cc2c(Cl)cccc2Cl)c(C)c1NC(=O)Cn1nc([N+](=O)[O-])c(Cl)c1C,15,18,17,20,-6,14
CCN(CC(=O)NCCN1CCOCC1)S(=O)(=O)c1ccc(F)cc1,-3,-4,-7,/,-2,7
O=C(COc1coc(CN2CCc3ccccc3C2)cc1=O)N1CCOCC1,-12,/,-12,/,1,32
N#Cc1nc(Cc2cccc3ccccc23)oc1NCCN1CCCCC1,16,23,0,65*,?,5
Cc1cccc(Cl)c1OCCN1CCCC1,-6,5,10,/,2,-4
COCCCNCCCCOc1cccc(Br)c1,-31,30,35,99*,-21,19
CCCCc1c(O)nc(SCC(=O)c2ccccc2)n(-c2ccccc2)c1=O,-5,12,-4,/,-8,25
Cc1ccc(NC(=O)CSc2nnc(NC(=O)c3ccc(S(=O)(=O)N4CCOCC4)cc3)s2)cc1,10,42,2,-12,2,11

# Compound activity from PubChem BioAssay.
